From article PMC7818638 (ACS Omega, 2021)
≈ marks a conversion by molar mass, not a printed value.

Experiments:
HepG2 = assay: Antiproliferative; assay type: cell-based; details: Homo sapiens, HepG2, read-out: HepG2 IC50 ± SD
Procedure, shortened: (§1)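 Test compounds are screened by MTT assay against human hepatoblastoma HepG2 cells and murine BALB/3T3 fibroblasts, with doxorubicin as the reference drug. Dose–response curves are plotted from the results. IC50 is taken as the concentration needed to kill half the cell population. Values are the mean of three independent experiments.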

[1] = test system: BALB/3T3 (murine fibroblast); assay: Cytotoxicity toward normal cell line BALB/3T3, MTT assay; assay type: cell-based; details: for IC50: Mus musculus, BALB/3T3, read-out: BALAB/3T3 IC50 ± SD; for toxicity on the normal cell line (BALAB/3T3): statement in words
Procedure, shortened: as §1

Structure (SMILES) | IC50 (HepG2) | IC50 [1] | toxicity on the normal cell line (BALAB/3T3) [1]
Cc1c(-c2cc(-c3ccccc3)c(C#N)c(N)n2)nnn1-c1ccc(Br)cc1 [Compound 3, 2-Amino-6-(1-(4-bromophenyl)-5-methyl-1H-1,2,3-triazol-4-yl)-4-phenylnicotinonitrile] | 17.2 ± 0.83 µg/mL (≈ 40 µM) |  | 
CCOC(=O)c1c(-c2cn(-c3ccccc3)nc2-c2nnn(-c3ccc(Br)cc3)c2C)cc(-c2nnn(-c3ccc(Br)cc3)c2C)nc1N [Compound 13, Ethyl 2-Amino-6-(1-(4-bromophenyl)-5-methyl-1H-1,2,3-triazol-4-yl)-4-(3-(1-(4-bromophenyl)-5-methyl-1H-1,2,3-triazol-4-yl)-1-phenyl-1H-pyrazol-4-yl)nicotinate] | 6.24 ± 0.71 µg/mL (≈ 8 µM) | 61.24 ± 0.21 µg/mL (≈ 78.5 µM) | 
CCOC(=O)c1c(-c2ccc(OC)cc2)cc(-c2nnn(-c3ccc(Br)cc3)c2C)nc1N [Compound 11, Ethyl 2-Amino-6-(1-(4-bromophenyl)-5-methyl-1H-1,2,3-triazol-4-yl)-4-(4-methoxyphenyl)nicotinate] | 16.7 ± 0.83 µg/mL (≈ 32.8 µM) |  | 
Cc1c(-c2cc(-c3cn(-c4ccccc4)nc3-c3nnn(-c4ccc(Br)cc4)c3C)c(C#N)c(N)n2)nnn1-c1ccc(Br)cc1 [Compound 6, 2-Amino-6-(1-(4-bromophenyl)-5-methyl-1H-1,2,3-triazol-4-yl)-4-(3-(1-(4-bromophenyl)-5-methyl-1H-1,2,3-triazol-4-yl)-1-phenyl-1H-pyrazol-4-yl)nicotinonitrile] | 0.64 ± 0.14 µg/mL (≈ 0.873 µM) |  | no toxicity
COc1cc(-c2cc(-c3nnn(-c4ccc(Br)cc4)c3C)nc(N)c2C#N)ccc1O [Compound 8, 2-Amino-6-(1-(4-bromophenyl)-5-methyl-1H-1,2,3-triazol-4-yl)-4-(4-hydroxy-3-methoxyphenyl)nicotinonitrile] | 9.65 ± 0.37 µg/mL (≈ 20.2 µM) |  | 
CCOC(=O)c1c(-c2ccco2)cc(-c2nnn(-c3ccc(Br)cc3)c2C)nc1N [Compound 16, Ethyl 2-Amino-6-(1-(4-bromophenyl)-5-methyl-1H-1,2,3-triazol-4-yl)-4-(furan-2-yl)nicotinate] | 13.24 ± 0.12 µg/mL (≈ 28.3 µM) |  | 
CCOC(=O)c1c(-c2ccccc2)cc(-c2nnn(-c3ccc(Br)cc3)c2C)nc1N [Compound 10, Ethyl 2-Amino-6-(1-(4-bromophenyl)-5-methyl-1H-1,2,3-triazol-4-yl)-4-phenylnicotinate] | 23.2 ± 0.45 µg/mL (≈ 48.6 µM) | 76.72 ± 0.24 µg/mL (≈ 160 µM) | 
Cc1c(-c2cc(-c3ccco3)c(C#N)c(N)n2)nnn1-c1ccc(Br)cc1 [Compound 9, 2-Amino-6-(1-(4-bromophenyl)-5-methyl-1H-1,2,3-triazol-4-yl)-4-(furan-2-yl)nicotinonitrile] | 11.15 ± 0.01 µg/mL (≈ 26.5 µM) |  | 
CCOC(=O)c1c(-c2cn(-c3ccccc3)nc2-c2nnn(-c3cccc([N+](=O)[O-])c3)c2C)cc(-c2nnn(-c3ccc(Br)cc3)c2C)nc1N [Compound 14, Ethyl 2-Amino-6-(1-(4-bromophenyl)-5-methyl-1H-1,2,3-triazol-4-yl)-4-(3-(5-methyl-1-(3-nitrophenyl)-1H-1,2,3-triazol-4-yl)-1-phenyl-1H-pyrazol-4-yl)nicotinate] | 9.54 ± 0.05 µg/mL (≈ 12.8 µM) |  | 
Cc1c(-c2cc(-c3cn(-c4ccccc4)nc3-c3nnn(-c4cccc([N+](=O)[O-])c4)c3C)c(C#N)c(N)n2)nnn1-c1ccc(Br)cc1 [Compound 7, 2-Amino-6-(1-(4-bromophenyl)-5-methyl-1H-1,2,3-triazol-4-yl)-4-(3-(5-methyl-1-(3-nitrophenyl)-1H-1,2,3-triazol-4-yl)-1-phenyl-1H-pyrazol-4-yl)nicotinonitrile] | 1.08 ± 0.94 µg/mL (≈ 1.54 µM) |  | no toxicity
COc1cccc2c1C(=O)c1c(O)c3c(c(O)c1C2=O)C[C@@](O)(C(=O)CO)C[C@@H]3O[C@H]1C[C@H](N)[C@H](O)[C@H](C)O1 [doxorubicin, reference compound] | 3.56 ± 0.46 µg/mL (≈ 6.55 µM) |  | 
CCOC(=O)c1c(-c2ccc(O)c(OC)c2)cc(-c2nnn(-c3ccc(Br)cc3)c2C)nc1N [Compound 15, Ethyl 2-Amino-6-(1-(4-bromophenyl)-5-methyl-1H-1,2,3-triazol-4-yl)-4-(4-hydroxy-3-methoxyphenyl)nicotinate] | 11.3 ± 0.95 µg/mL (≈ 21.6 µM) | 18.3 ± 1.81 µg/mL (≈ 35 µM) | 
